Values after ≈ are worked out from the molar mass of the structure shown. Bounds are passed on as bounds.

Assay [1] deals with Staphylococcus aureus. Kind of assay: Antibacterial activity against aminoglycoside-susceptible Staphylococcus aureus ATCC 25923 after 12 to 18 hrs. The class given is functional. A digest of the protocol: (§1)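 Broth microdilution MIC. Bacteria grown in Trypticase Soy broth at 35 °C for 1–2 h, then diluted with broth to an absorbance of 0.08–0.1 at 625 nm. This suspension was further diluted into broth and dispensed into 96-well plates containing 2-fold serial dilutions of compound. Plates were incubated 12–18 h at 35 °C. MIC is the lowest concentration inhibiting growth, repeated at least three times.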

Assay [2] has as its system Klebsiella pneumoniae. Kind of assay: Antibacterial activity against aminoglycoside-susceptible Klebsiella pneumoniae ATCC 13883 after 12 to 18 hrs. The class given is functional. A digest of the protocol:
as §1

Assay [3] has as its system Klebsiella pneumoniae. Kind of assay: Antibacterial activity against aminoglycoside-resistant Klebsiella pneumoniae ATCC 700603 after 12 to 18 hrs.
The subject of a further assay is Pseudomonas aeruginosa. Kind of assay: Antibacterial activity against aminoglycoside-resistant Pseudomonas aeruginosa ATCC 27853 after 12 to 18 hrs. The format is functional. The procedure, abridged:
(§2)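 Broth microdilution MIC. Bacteria grown in Trypticase Soy broth at 35 °C for 1–2 h, then adjusted to absorbance 0.08–0.1 at 625 nm. This suspension was diluted into 10 mL broth and dispensed into wells, and 2-fold serial dilutions of compound were added. Plates were incubated at 35 °C for 12–18 h. MIC was the lowest concentration inhibiting growth, with at least three repeats.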

Assay [4] deals with Staphylococcus aureus. Kind of assay: Antibacterial activity against aminoglycoside-resistant Staphylococcus aureus ATCC 33591 after 12 to 18 hrs. The format is functional. A digest of the protocol:
as §2

The test system of another assay is Escherichia coli. Kind of assay: Antibacterial activity against aminoglycoside-susceptible Escherichia coli ATCC 25922 after 12 to 18 hrs. The class given is functional. A digest of the protocol: as §1

With `CCCCCCNC(=O)O[C@@H]1[C@@H](OC(=O)NCCCCCC)[C@H](N)C[C@H](N)[C@H]1O[C@@H]1CC[C@H](N)[C@@H](CN)O1`, the MIC (as a rule, the lowest concentration found to suppress growth) in the assay with Staphylococcus aureus [1] is 32 µg/mL (≈ 58.7 µM); in the assay on Klebsiella pneumoniae [2], 4 µg/mL (≈ 7.34 µM); with Klebsiella pneumoniae [3], not below 250 µg/mL; against Pseudomonas aeruginosa, 16 µg/mL (≈ 29.4 µM); in the assay on Staphylococcus aureus [4] it was 16 µg/mL (≈ 29.4 µM); in the assay on Escherichia coli, 125 µg/mL (≈ 229 µM).
For `NC[C@@H]1CC[C@@H](N)[C@@H](O[C@H]2[C@H](O)[C@@H](O[C@@H]3O[C@H](CO)[C@@H](O)[C@H](O)[C@H]3O)[C@H](N)C[C@@H]2N)O1`, the minimum inhibitory concentration (MIC) in the assay on Staphylococcus aureus [1] stood at 125 µg/mL (≈ 276 µM); with Escherichia coli, 64 µg/mL (≈ 141 µM).
For the compound `NC[C@H]1O[C@H](O[C@H]2[C@H](O)[C@@H](O[C@@H]3O[C@H](CO)[C@@H](O)[C@H](O)[C@H]3O)[C@H](N)C[C@@H]2N)CC[C@@H]1N`, the minimal inhibitory concentration (MIC) against Staphylococcus aureus [1] and with Escherichia coli was not below 250 µg/mL each time.
Consider `C[C@H]1O[C@@H](O[C@@H]2[C@@H](O)[C@H](O[C@@H]3CC[C@H](N)[C@@H](CN)O3)[C@@H](N)C[C@H]2N)[C@H](O)[C@@H](N)[C@@H]1O`, for which the MIC in the assay with Staphylococcus aureus [1] stood at 8 µg/mL (≈ 18.4 µM); in the assay with Escherichia coli, 16 µg/mL (≈ 36.7 µM).
Regarding `CCCCCCNC(=O)O[C@@H]1[C@@H](O)[C@H](O[C@H]2O[C@H](CN)[C@@H](O)[C@H](O)[C@H]2N)[C@@H](N)C[C@H]1N`, the MIC against Klebsiella pneumoniae [2] was 16 µg/mL (≈ 35.6 µM); against Klebsiella pneumoniae [3] it was 125 µg/mL (≈ 278 µM); against Pseudomonas aeruginosa it was 64 µg/mL (≈ 142 µM); against Staphylococcus aureus [4], not below 250 µg/mL.
As to `CCCCCCNC(=O)O[C@@H]1[C@@H](O)[C@H](O[C@H]2O[C@H](CN)CC[C@H]2N)[C@@H](N)C[C@H]1N`, the minimal inhibitory concentration (MIC) is 125 µg/mL (≈ 299 µM) in the assay with Staphylococcus aureus [1]; 16 µg/mL (≈ 38.3 µM) with Klebsiella pneumoniae [2]; 125 µg/mL (≈ 299 µM) in the assay on Klebsiella pneumoniae [3]; 16 µg/mL (≈ 38.3 µM) against Pseudomonas aeruginosa; 64 µg/mL (≈ 153 µM) against Staphylococcus aureus [4]; not below 250 µg/mL against Escherichia coli.
Take `CCCCCCNC(=O)O[C@@H]1[C@@H](O)[C@H](O[C@@H]2CC[C@H](N)[C@@H](CN)O2)[C@@H](N)C[C@H]1N`: the minimum inhibitory concentration (MIC) is 32 µg/mL (≈ 76.6 µM) against Staphylococcus aureus [1]; 16 µg/mL (≈ 38.3 µM) in the assay on Klebsiella pneumoniae [2]; not below 250 µg/mL against Klebsiella pneumoniae [3]; 16 µg/mL (≈ 38.3 µM) against Pseudomonas aeruginosa; 64 µg/mL (≈ 153 µM) against Staphylococcus aureus [4]; not below 250 µg/mL in the assay on Escherichia coli.
With `C[C@H]1O[C@@H](O[C@@H]2[C@@H](O)[C@H](N)C[C@H](N)[C@H]2O[C@H]2O[C@H](CN)CC[C@H]2N)[C@@H](O)[C@@H](O)[C@@H]1N`, the MIC in the assay with Staphylococcus aureus [1] was found to be 4 µg/mL (≈ 9.18 µM); against Escherichia coli, 16 µg/mL (≈ 36.7 µM).
For `NC[C@H]1O[C@H](O[C@H]2[C@H](O)[C@@H](O)[C@H](N)C[C@@H]2N)CC[C@@H]1N`, in that order: 64 µg/mL (≈ 220 µM) and not below 250 µg/mL.
For the compound `CCCCCCNC(=O)O[C@@H]1[C@@H](OC(=O)NCCCCCC)[C@H](N)C[C@H](N)[C@H]1O[C@H]1O[C@H](CN)[C@@H](O)[C@H](O)[C@H]1N`, the MIC worked out at 32 µg/mL (≈ 55.5 µM) against Klebsiella pneumoniae [2], 125 µg/mL (≈ 217 µM) with Klebsiella pneumoniae [3], 125 µg/mL (≈ 217 µM) against Pseudomonas aeruginosa and 125 µg/mL (≈ 217 µM) in the assay with Staphylococcus aureus [4].
With `C[C@H]1O[C@@H](O[C@@H]2[C@@H](O)[C@H](N)C[C@H](N)[C@H]2O[C@@H]2CC[C@H](N)[C@@H](CN)O2)[C@@H](O)[C@@H](O)[C@@H]1N`, the MIC in the assay with Staphylococcus aureus [1] and with Escherichia coli was 125 µg/mL (≈ 287 µM) in each case.
On to `NC[C@@H]1CC[C@@H](N)[C@@H](O[C@H]2[C@H](O)[C@@H](O[C@@H]3OC[C@@H](O)[C@H](N)[C@H]3O)[C@H](N)C[C@@H]2N)O1`, for which the MIC was found to be 2 µg/mL (≈ 4.75 µM) in the assay on Staphylococcus aureus [1] and 4 µg/mL (≈ 9.49 µM) with Escherichia coli.
In the same order, the values of `NC[C@@H]1O[C@H](O[C@H]2[C@@H](O)[C@H](O[C@@H]3[C@@H](O)[C@H](N)C[C@H](N)[C@H]3O[C@H]3O[C@H](CN)[C@@H](O)[C@H](O)[C@H]3N)O[C@@H]2CO)[C@H](N)[C@@H](O)[C@@H]1O` [FRAMYCETIN] are 1 µg/mL (≈ 1.63 µM) and 4 µg/mL (≈ 6.51 µM).
Turning to `NC[C@@H]1CC[C@@H](N)[C@@H](O[C@H]2[C@H](O)[C@@H](O)[C@H](N)C[C@@H]2N)O1` [GENTAMINE C1A], the MIC with Staphylococcus aureus [1] was 16 µg/mL (≈ 55.1 µM); in the assay on Escherichia coli, 32 µg/mL (≈ 110 µM).
For the compound `NC[C@H]1O[C@H](O[C@H]2[C@H](O)[C@@H](O[C@H]3O[C@H](CO)[C@@H](O)[C@H](N)[C@H]3O)[C@H](N)C[C@@H]2N)[C@H](O)[C@@H](O)[C@@H]1O` [KANAMYCIN], the minimum inhibitory concentration (MIC) turned out to be 2 µg/mL (≈ 4.13 µM) against Staphylococcus aureus [1] and 4 µg/mL (≈ 8.26 µM) with Escherichia coli.
As for `NC[C@H]1O[C@H](O[C@H]2[C@H](O)[C@@H](O)[C@H](N)C[C@@H]2N)[C@H](N)[C@@H](O)[C@@H]1O` [NEAMINE], the MIC in the assay with Staphylococcus aureus [1] was found to be 4 µg/mL (≈ 12.4 µM); in the assay with Klebsiella pneumoniae [2], 2 µg/mL (≈ 6.2 µM); against Klebsiella pneumoniae [3], 16 µg/mL (≈ 49.6 µM); in the assay on Pseudomonas aeruginosa it was 64 µg/mL (≈ 199 µM); in the assay with Staphylococcus aureus [4] it was 125 µg/mL (≈ 388 µM); against Escherichia coli, 32 µg/mL (≈ 99.3 µM).
